Measured values from ChEMBL document CHEMBL1123090, “Inhibition of liver alcohol dehydrogenase and ethanol metabolism by 3-substituted thiolane 1-oxides” (J Med Chem, 1985).

What was measured:
[1] = In vitro inhibitory constant against rat liver alcohol dehydrogenase was determined
In short: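 Enzymes partially purified from liver (DEAE-cellulose, then AMP-agarose affinity), all steps 0–5 °C. Ethanol varied 0.4–2 mM, 0.5 mM NAD+, 83 mM potassium phosphate pH 7.3 with 40 mM KCl, 37 °C. At least three inhibitor levels; 32 initial velocities by A340. Kii from uncompetitive fit; one or two experiments.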

[2] = molecular target: Alcohol dehydrogenase (Equus caballus) (UniProt P00327+P00328); assay: In vitro inhibitory constant against horse liver alcohol dehydrogenase was determined
[3] = tested on: Alcohol dehydrogenase (Macaca mulatta); assay: In vitro inhibitory constant against monkey liver alcohol dehydrogenase was determined; settings: Cercopithecidae
[4] = species on record: Rattus norvegicus; assay: The Kii was determined with varied concentrations of inhibitor and ethanol by determining blood alcohol concentration in rats; assay type: functional
In short: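 Fed male Sprague-Dawley rats (175–280 g) given inhibitor ip at 0–1.0 mmol/kg in saline, then 10 min later ethanol 19.6 mmol/kg ip. Tail blood ethanol measured over time by GC with tert-butyl alcohol internal standard. Initial elimination rate taken from tangent after 60-min absorption phase; Kii by nonlinear fit.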

[5] = Compound dose that causes 50% toxicity in mice was determined; assay type: organism-based; settings: mouse, in vivo
In short: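 Fed male Swiss-Webster mice (16–20 g) given ip injections of sulfoxide solutions at 0.1–10 M (the concentration of the injected solution), at 0.1 mL/10 g body weight.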

[O-][S+]1CCC(c2ccccc2)C1 (centres undefined)
Kii [1]: 1.1 µM
Kii [2]: 0.36 µM
Kii [3]: 1.5 µM
Kii [4]: 87 µmol/kg
LD50 [5]: 4000 µmol/kg

CCCCCCC1CC[S+]([O-])C1 (centres undefined)
Kii [1]: 0.13 µM
Kii [2]: 0.19 µM
Kii [3]: 0.35 µM
Kii [4]: 65 µmol/kg
LD50 [5]: 770 µmol/kg

CC1CC[S+]([O-])C1 (centres undefined)
Kii [1]: 19 µM
Kii [2]: 7.5 µM
Kii [3]: 460 µM
Kii [4]: 64 µmol/kg
LD50 [5]: 1300 µmol/kg

CCCCC1CC[S+]([O-])C1 (centres undefined)
Kii [1]: 1.1 µM
Kii [2]: 0.63 µM
Kii [3]: 2.3 µM
Kii [4]: 11 µmol/kg
LD50 [5]: 1400 µmol/kg

[O-][S+]1CCCC1 [TETRAMETHYLENE SULFOXIDE]
Kii [1]: 130 µM
Kii [3]: 1600 µM
Kii [4]: 340 µmol/kg
LD50 [5]: 45000 µmol/kg
